Screening data as filed in PubChem BioAssay.
The list is not random: actives were taken first. Their share in the collection is about 1.6%.
NCF1 inh: blocks human p47phox regulatory protein of NADPH oxidases. P14598. p47phox/p22phox peptide binding, fluorescence polarization, 2 h. inhibition, % at 24.7 µM. 220,000 compounds, 0.53% hits;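 active means inhibition above about 30%, limit read from the data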;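 further: 0% = p47phox with labelled peptide and 100% = labelled peptide alone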
Yeast lifespan up: yeast lifespan extension; 130,000 compounds, 0.68% hits; S. cerevisiae growth with nicotinamide, OD615; deaD strain in restrictive glucose medium; AID 775; inhibition of the nicotinamide effect, % at 10 µM;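 active means inhibition above a set limit, placed 3 SD over the median of all compounds, cut at about 26% in these data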;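 further: 0% = nicotinamide-treated wells and 100% = cells grown without nicotinamide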
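Assay system: engineered S. cerevisiae DeaD replicative-lifespan strain, galactose-grown log-phase cells; Buffer or medium: CSMM-D glucose medium, restrictive; Probe or stimulus: nicotinamide 1.5 mM; Compound: single dose 10 µM compound, 0.25% DMSO; Schedule: 4 h preincubation then 48 h treatment at 30 °C; Technique: OD615 measurement.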
Yeast growth inh: chemicals that inhibit yeast BB579 growth in restrictive medium (lifespan-shortening candidates) | S. cerevisiae BB579 growth, OD615, 48 h | inhibition, % at 10 µM | 140,000 compounds, 0.51% hits | AID 804;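 active means inhibition above a set limit, 3 SD over the mean compound inhibition, cut at about 44% in these data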
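Detection: OD615 turbidity measurement; Material: Saccharomyces cerevisiae DeaD strain BB579, replicative lifespan model yeast; Timing: 48 h exposure, 30 °C; Doses: single 10 µM dose; Medium: CSMM-D restrictive synthetic medium containing dextrose (glucose); Controls: amphotericin B at 10 µg/mL as positive control.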
SDO1 yeast rescue: sdo1-depleted yeast growth rescue. S. cerevisiae sdo1-depleted JHY4D growth rescue, OD600 30 h; active compounds read high; pdr5 snq2 efflux-pump mutant strain. 140,000 compounds, 0.21% hits. AID 817. z-score at 10 µM;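 active means z-score above 3 at both the 24 hr and the 30 hr optical density reads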;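 further: z-score against mean and SD of all compound wells on the same plate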
RBBP9 inh: blocks human serine hydrolase RBBP9; O75884; recombinant RBBP9, FP-Rh probe fluorescence polarization; inhibition, % at 7.94 µM; 220,000 compounds, 0.2% hits; AID 1515;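 active means inhibition above the campaign mean of all tested compounds plus 3 SD, cut at about 14% in these data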;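 further: plate controls were DMSO wells with RBBP9 for no effect and wells lacking RBBP9 protein for full effect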
Target sequence (O75884 whole entry, looked up): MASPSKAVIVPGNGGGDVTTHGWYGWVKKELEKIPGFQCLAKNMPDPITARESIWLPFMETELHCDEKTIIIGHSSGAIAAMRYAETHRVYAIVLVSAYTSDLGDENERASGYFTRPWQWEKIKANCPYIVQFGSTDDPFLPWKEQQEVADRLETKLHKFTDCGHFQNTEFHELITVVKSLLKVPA
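Material: RBBP9 protein. Amount: RBBP9 at 2.5 µM in dispensed solution, before mixing. Schedule: 30 min then 45 min, 25 °C. Medium: Tris buffer pH 8.0, NaCl, Pluronic. Measured by: fluorescence polarization. Measure: percent inhibition from mP, scaled between DMSO and no-protein wells. Replication: one well per compound.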
Tb hexokinase: T. brucei hexokinase 1 inhibition | recombinant TbHK1, G6PDH-coupled NADH A340 | inhibition, % at 10 µM | 220,000 compounds, 0.11% hits | AID 1430;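 active means inhibition of 50% or more in the single-dose primary screen; inactive means inhibition below 50%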
* hit, by the source's call; x = no result shown.

SMILES | NCF1 inh | Yeast lifespan up | Yeast growth inh | SDO1 yeast rescue | RBBP9 inh | Tb hexokinase
Cc1ccc(C(=O)/C=C/c2ccc(-c3ccc(C)cc3)o2)cc1 | -20 | 28* | -16 | -0.22 | -2 | 19
COC(=O)c1cc(C(=O)OC)cc(N2C(=O)CC(NNC(=O)c3ccc(C)cc3)C2=O)c1 (stereo not drawn) | 130* | 1 | 10 | 0.18 | -6 | 0
Cc1cc(C)c(S(=O)(=O)c2ccccc2)c(OC(=O)c2c(Cl)cccc2Cl)n1 | -16 | 4 | -80 | -1.6 | 0 | 6
CCC(=O)Nc1ccc(/C(C)=N\NS(=O)(=O)c2ccc(C)cc2)cc1 | 170* | -8 | -54 | 0.04 | -2 | -5
CCN1CCN(Cc2ccc(NC(=O)c3ccc(C)c(NC(=O)c4cc(-c5ccc(Br)cc5)n[nH]4)c3)cc2C(F)(F)F)CC1 | 63* | x | x | x | x | 1
CCN(CCO)C(=O)C12CCC(C)(C(=O)C1)C2(C)C (stereo not drawn) | -20 | 68* | -1 | 0.37 | 2 | 5
CSc1nc(N)nc(-c2cccs2)c1C#N | -17 | -25 | 3 | 1.3 | -4 | -21
CCCCN(CC)S(=O)(=O)c1ccc(C(=O)N(CCCN(C)C)c2nc3cc(C)cc(C)c3s2)cc1 | 36* | x | x | x | -6 | 14
CCc1nc2ccccc2c(=O)n1NC(=O)c1c(O)c2cccc3c2n(c1=O)CCC3 | 0 | -6 | 83* | -2.8 | -4 | -6
CCOc1ccc(N=Nc2c(=O)[nH]n3c(=O)c4c([nH]c23)CCCC4)cc1 | -32 | 9 | -43 | 1.2 | 0 | 0
Cc1ccc(CSc2nnc(-c3ccc(S(=O)(=O)N4CCCC4)cc3)o2)cc1 | -15 | 3 | -35 | 0.32 | 1 | -4
Oc1cccc(Nc2nc(O)c(/C=C3\C=Nc4ccccc43)s2)c1 | -132 | x | x | x | 17* | -6
CN(C)CC(C(=O)c1ccccc1)c1ccccc1 (stereo not drawn) | -7 | 101* | -38 | -2.7 | -13 | 0
CCCn1c(SCC(=O)Nc2ccccc2Cl)n[nH]c1=O | -10 | x | x | x | 0 | -5
Cc1ccc2ncnc(Oc3ncccc3NC(=O)C(C)(C)C)c2c1 | -7 | x | x | x | -1 | -7
CC(C)NS(=O)(=O)c1cc(C(=O)O)ccc1Cl | 4 | 27* | -24 | 1.7 | -1 | 6
O=C(O)c1cc(=O)[nH]c2c(Cl)cccc12 | 12 | x | x | x | -4 | -5
CCCCNS(=O)(=O)c1ccc2nc(SCC(=O)Nc3cccc(F)c3)[nH]c2c1 | -40 | 7 | -53 | 2.6 | -18 | 13
CN1CCN(C(=S)Nc2cc([N+](=O)[O-])ccc2Cl)CC1 | 3 | 45* | -21 | 0.64 | 8 | 1
O=C1NN(c2ccc(F)cc2)C(=O)/C1=C\C=C\c1ccco1 | -10 | 32* | -14 | 0.7 | -8 | 4
O=C(O)c1cnc2ccccc2n1 | -3 | -3 | -12 | -0.14 | -3 | -6
Cc1cc(C)c2c(NC(=S)NC(=O)c3ccccc3)n[nH]c2n1 | -19 | x | x | x | 2 | -5
CN1c2cccc3cccc(c23)N(C)C1c1cccs1 | 16 | -3 | -26 | -0.33 | -2 | -1
COc1ccc(OCCNC2CCCC2)cc1 | -10 | 6 | 71* | -0.21 | -9 | 23
O=C(OCn1ncc(Cl)c(Cl)c1=O)c1ccccc1Cl | -9 | -16 | 66* | -1.5 | -6 | 3
SMILES | NCF1 inh | Yeast lifespan up | Yeast growth inh | SDO1 yeast rescue | RBBP9 inh | Tb hexokinase
Oc1[nH]c2ccc(Br)cc2c1N=NC(=S)Nc1ccc(F)cc1 | -1 | x | x | x | -3 | -17
c1ccc(-c2nc(N3CCN(c4ccccc4)CC3)nc(-n3ccnc3)n2)cc1 | 58* | -2 | -12 | -1.8 | -2 | 1
CC(=O)Oc1oc(-c2ccccc2)nc1C=Nc1ccccc1 | -3 | 46* | -16 | -0.71 | -1 | 1
CCCc1cc(-c2n[nH]c(=S)n2C(C)c2ccccc2)cs1 (stereo not drawn) | -1 | 12 | 50* | -1.8 | -2 | 1
COc1cc2nc(C3CCC3)n(NC(=O)COc3ccccc3)c(=O)c2cc1OC | 3 | 53* | 8 | -0.06 | -8 | 1
CCCCN(CCCC)CCNC(=O)CSCc1ccc(C)cc1 | -5 | x | x | x | -6 | 2
Cc1ccc(/C(O)=C2/C(=O)C(=O)N(CCN3CCOCC3)C2c2ccccn2)cc1 (stereo not drawn) | -15 | 21 | 4 | -0.52 | -4 | -24
